Assay results as given in ChEMBL document CHEMBL4024801, “Synthesis and Structure-Activity Relationship (SAR) Studies of Novel Pyrazolopyridine Derivatives as Inhibitors of Enterovirus Replication” (J Med Chem, 2018).
pEC50: −log10 of the molar value.

Tests used:
Enterovirus A71 = test: Antiviral activity against Enterovirus A71 infected in monkey LLC-MK2 cells assessed as protection against virus-induced cytopathic effect after 3 to 4 days by crystal violet staining-based spectrophotometric method; type: functional, cell-based; conditions: Enterovirus A
Outline: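 EV-A71 was tested in LLC-MK2 cells grown in DMEM with 10% FBS, penicillin, streptomycin and glutamine, at a low MOI preset to give full CPE in 3–4 days. Compound was dissolved in DMSO and diluted 2-fold, in triplicate. Cells were fixed with formaldehyde when control CPE was maximal, then stained with crystal violet and read at OD590. EC50 came from a 7-point four-parameter or sigmoidal fit.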

Coxsackievirus B3 = test: Antiviral activity against Coxsackievirus B3 infected in human HeLa-RW cells assessed as protection against virus-induced cytopathic effect after 3 to 4 days by crystal violet staining-based spectrophotometric method; type: functional, cell-based; conditions: Enterovirus B
Outline: (§1)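 HeLa-RW cells grown in DMEM with penicillin, streptomycin, glutamine and 10% FBS. They were infected at a low MOI pre-set to give full CPE in 3-4 days. Compound in DMSO was added as serial 2-fold dilutions (7 points), each in triplicate. When control CPE was maximal, cells were fixed with 4% formaldehyde, stained with 0.25% crystal violet and read at OD590. EC50 came from a four-parameter or sigmoidal fit.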

Poliovirus 1 = test: Antiviral activity against Poliovirus 1 infected in human HeLa-RW cells assessed as protection against virus-induced cytopathic effect after 3 to 4 days by crystal violet staining-based spectrophotometric method; type: functional, cell-based; conditions: Enterovirus C; outline: as §1
Poliovirus 3 = test: Antiviral activity against Poliovirus 3 infected in human HeLa-RW cells assessed as protection against virus-induced cytopathic effect after 3 to 4 days by crystal violet staining-based spectrophotometric method; type: functional, cell-based; conditions: Enterovirus C; outline: as §1
LLC-MK2 = test: Cytotoxicity against monkey LLC-MK2 cells after 3 to 4 days by crystal violet staining-based spectrophotometric method; type: cell-based, Macaca mulatta; conditions: rhesus monkey
Outline: (§2)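 Uninfected cells (HeLa-RW or LLC-MK2, in DMEM with penicillin, streptomycin, glutamine and 10% FBS) were exposed to serial 2-fold compound dilutions for the same period as the CPE assay. They were then fixed with formaldehyde, stained with crystal violet and read by OD590 spectrophotometry to derive CC50. Values are means ± s.d. of 3 experiments, or the average of triplicates in one.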

[1] = Cytotoxicity against human HeLa-RW cells after 3 to 4 days by crystal violet staining-based spectrophotometric method; type: cell-based; conditions: hela-rw; outline: as §2
[2] = Selectivity index, ratio of CC50 for monkey LLC-MK2 cells to EC50 for Enterovirus A71; type: toxicity; conditions: read-out: Ratio CC50/EC50
Outline: (§3)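 LLC-MK2 cells in DMEM with 10% FBS were used for both arms. For EC50, cells were infected with EV-A71 at a low MOI giving full CPE in 3–4 days and exposed to 2-fold compound dilutions, in triplicate. For CC50, uninfected cells got 2-fold dilutions for the same period. Both arms were formaldehyde-fixed, crystal violet-stained and read at OD590.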

[3] = Selectivity index, ratio of CC50 for human HeLa-RW cells to EC50 for Coxsackievirus B3; type: toxicity; conditions: read-out: Ratio CC50/EC50
Outline: as §3, with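 “HeLa-RW” for “LLC-MK2”, “CVB3-H3” for “EV-A71”, “triplicate, with a 7-point fit.” for “triplicate.”, “fixed,” for “formaldehyde-fixed,”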

| SMILES | pEC50 (Enterovirus A71) | pEC50 (Coxsackievirus B3) | pEC50 (Poliovirus 1) | pEC50 (Poliovirus 3) | CC50 (LLC-MK2) | CC50 [1] | selectivity ratio [2] | selectivity ratio [3] |
| --- | --- | --- | --- | --- | --- | --- | --- | --- |
| CC(C)n1ncc2c(C(=O)Nc3ccc(F)cc3)cc(C3CC3)nc21 | 5.49 | 5.48 | < 4.60 | < 4.60 | 12.5 µM | 10 µM | 3.9 | 3 |
| CC(C)n1ncc2c(C(=O)Nc3cccc(F)c3)cc(-c3cccs3)nc21 | 5.62 | 6.10 | < 4.60 | < 4.60 | > 200 µM | > 200 µM | > 83.3 | > 250 |
| CC(C)n1ncc2c(C(=O)Nc3ccccc3S(N)(=O)=O)cc(-c3cccs3)nc21 | 5.60 | 5.59 | < 4.60 | < 4.60 | 25 µM | 10 µM | 10 | 3.8 |
| CC(C)n1ncc2c(C(=O)Nc3c(F)cccc3F)cc(-c3cccs3)nc21 | 5.47 | 5.49 | < 4.60 | < 4.60 | > 200 µM | > 200 µM | > 58.8 | > 62.5 |
| CC(C)n1ncc2c(C(=O)Nc3cccc(S(=O)(=O)N(C)C)c3)cc(-c3cccs3)nc21 | 6.10 | 6.00 | < 5.00 | < 5.00 | > 200 µM | 12 µM | > 250 | 12 |
| CC(C)n1ncc2c(C(=O)Nc3ccc(F)cc3)cc(-c3ccco3)nc21 | 5.59 | 5.62 | < 4.60 | < 4.60 | > 200 µM | > 200 µM | > 76.9 | > 83 |
| CC(C)n1ncc2c(C(=O)Nc3cccc(F)c3F)cc(-c3cccs3)nc21 | 5.52 | 5.57 | < 4.60 | < 4.60 | 75 µM | > 200 µM | 25 | > 74.1 |
| CC(C)n1ncc2c(C(=O)Nc3ncccn3)cc(-c3cccs3)nc21 | 6.30 | 6.22 | < 5.00 | < 5.00 | 75 µM | 37.5 µM | 150 | 62.5 |
| CC(C)n1ncc2c(C(=O)Nc3ccccn3)cc(-c3ccccc3)nc21 | 6.15 | 5.80 | < 4.60 | < 4.60 | 12.5 µM | 18.8 µM | 17.9 | 11.8 |
| CC(C)n1ncc2c(C(=O)Nc3ccccc3F)cc(-c3ccncc3)nc21 | < 5.00 | 5.29 | < 4.60 | < 4.60 | 45 µM | 37.5 µM | – | 7.4 |
| CC(C)n1ncc2c(C(=O)Nc3ccccc3F)cc(-c3cncs3)nc21 | 5.43 | 5.48 | < 4.60 | < 4.60 | 100 µM | > 200 µM | 27 | > 60.6 |
| CC(C)n1ncc2c(C(=O)Nc3ccc(F)cc3)cc(-c3cccs3)nc21 | 6.05 | 6.15 | < 4.60 | < 4.60 | > 200 µM | > 200 µM | > 222 | > 286 |
| CC(C)n1ncc2c(C(=O)Nc3ccncn3)cc(-c3cccs3)nc21 | 6.30 | 6.22 | < 5.00 | < 5.00 | 50 µM | 20 µM | 100 | 33.3 |
| CC(C)n1ncc2c(C(=O)Nc3ccccc3F)cc(-c3cccnc3)nc21 | < 5.00 | 5.15 | < 4.60 | < 4.60 | 50 µM | 37.5 µM | – | 5.4 |
| CC(C)n1ncc2c(C(=O)Nc3ccc(F)c(F)c3)cc(-c3cccs3)nc21 | < 4.60 | 5.89 | < 5.00 | < 5.00 | > 200 µM | > 200 µM | – | > 154 |
| CNS(=O)(=O)c1cccc(NC(=O)c2cc(-c3cccs3)nc3c2cnn3C(C)C)c1 | 6.15 | 6.30 | < 5.00 | < 5.00 | 25 µM | 12 µM | 35.7 | 24 |
| CC(C)n1ncc2c(C(=O)Nc3c(F)cc(F)cc3F)cc(-c3cccs3)nc21 | 5.52 | 5.74 | < 4.60 | < 4.60 | > 200 µM | > 200 µM | > 66.7 | > 111 |
| CC(C)n1ccc2c(C(=O)Nc3ccc(F)cc3)cc(-c3cccs3)nc21 | < 4.60 | 5.51 | < 4.60 | < 4.60 | > 200 µM | > 200 µM | – | > 64.5 |
| CC(C)n1ncc2c(C(=O)Nc3ccc(S(C)(=O)=O)cc3)cc(-c3cccs3)nc21 | 6.30 | 6.00 | < 5.00 | < 5.00 | 50 µM | 200 µM | 100 | 200 |
| CC(C)n1ncc2c(C(=O)Nc3ccccn3)cc(-c3cccs3)nc21 | 6.30 | 6.10 | < 5.00 | < 5.00 | > 200 µM | > 200 µM | > 400 | > 250 |
| CC(C)n1ncc2c(C(=O)Nc3ccc(F)cc3F)cc(-c3cccs3)nc21 | 5.80 | 5.85 | < 4.60 | < 4.60 | > 200 µM | > 200 µM | > 125 | > 143 |
| CC(C)n1ncc2c(C(=O)Nc3ccccc3F)cc(-c3ccccn3)nc21 | < 5.00 | 5.16 | < 4.60 | < 4.60 | 100 µM | > 200 µM | – | > 29 |
| CC(C)n1ncc2c(C(=O)Nc3ccc(F)cc3)cc(-c3ccsc3)nc21 | 5.85 | 5.89 | < 4.60 | < 4.60 | > 200 µM | 25 µM | > 143 | 19.2 |
| CC(C)n1ncc2c(C(=O)Nc3ccccc3F)cc(-c3ccccc3)nc21 | 5.24 | 5.35 | < 4.60 | < 4.60 | > 200 µM | 37.5 µM | > 35.1 | 8.3 |
| CC(C)n1ncc2c(C(=O)Nc3cc(F)ccc3F)cc(-c3cccs3)nc21 | 5.46 | 5.57 | < 4.60 | < 4.60 | 100 µM | > 200 µM | 28.6 | > 74.1 |
| CC(C)n1ncc2c(C(=O)Nc3ccccn3)cc(C3CC3)nc21 | 5.33 | 5.33 | < 4.60 | < 4.60 | 25 µM | 25 µM | 5.3 | 5.3 |
| CC(C)n1ncc2c(C(=O)Nc3ccncc3)cc(-c3cccs3)nc21 | 6.40 | 6.22 | < 5.00 | < 5.00 | 6.3 µM | 6 µM | 15.8 | 10 |
